From PubChem
Rows were chosen to be rich in hits. Some 1.8% of all compounds tested hit in one or more screens of this group.
SIAE primary – blocks human sialic acid acetylesterase. Q9HAT2. SIAE FP-Rh probe binding, fluorescence polarization. inhibition, % at 9.66 µM. actives 0.69% (n = 370,000);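 active = inhibition above a cutoff: mean of compounds within the control limits plus 3 SD of those, cut at about 17% in these data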
HTRA1 inhibitor – blocks human HTRA1 serine peptidase; Q92743; inhibition, % at 5.96 µM; actives 0.5% (n = 340,000); recombinant HTRA1, FP-rhodamine activity-based probe, fluorescence polarization; in the data active = inhibition above about 36%
Target sequence (Q92743 whole entry, looked up): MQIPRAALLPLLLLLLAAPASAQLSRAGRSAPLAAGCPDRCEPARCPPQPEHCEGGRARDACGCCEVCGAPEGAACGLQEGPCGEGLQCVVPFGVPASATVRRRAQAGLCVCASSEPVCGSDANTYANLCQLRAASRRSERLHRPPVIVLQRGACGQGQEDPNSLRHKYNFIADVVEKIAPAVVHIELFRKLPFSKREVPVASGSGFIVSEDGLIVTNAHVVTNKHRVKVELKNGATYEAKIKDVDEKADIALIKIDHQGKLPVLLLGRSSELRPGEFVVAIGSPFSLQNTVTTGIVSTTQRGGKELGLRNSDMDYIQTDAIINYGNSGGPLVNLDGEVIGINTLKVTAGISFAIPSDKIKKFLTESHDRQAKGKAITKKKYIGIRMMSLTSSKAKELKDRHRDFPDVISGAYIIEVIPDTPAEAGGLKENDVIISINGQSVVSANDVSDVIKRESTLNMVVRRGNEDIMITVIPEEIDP
PME-1 primary – blocks human protein phosphatase methylesterase 1; inhibition, % at 5.9 µM; actives 0.53% (n = 320,000); recombinant PME-1, FP-Rh probe fluorescence polarization; AID 2130; Q9Y570;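 active = inhibition above the campaign mean of all compounds plus 3 SD, cut at about 26% in these data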;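 also: competitive labeling of PME-1 active site by serine hydrolase directed probe; inhibitors block probe labeling so polarization falls and inhibition rises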
TCR-CD3 inh – human TCR-CD3 binding inhibition. inhibition, % at 9.4 µM. actives 0.37% (n = 360,000). TAMRA-labeled TCR probe fluorescence, biochemical. AID 651800; in the data active = inhibition above about 19%;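 also: recombinant mutant TCR 2C K166C tagged with TAMRA read by polarization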
Fam108B inh – counter-screen for RBBP9 inhibitors: inhibitors of mouse Fam108B. actives 0.33% (n = 300,000). inhibition, % at 9.51 µM. recombinant Fam108B, FP-Rh probe fluorescence polarization. AID 1947;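 active = inhibition above the screen mean inhibition plus 3 SD, computed separately per campaign, cut at about 18% in these data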;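 also: inhibitors lower polarization as less probe binds the enzyme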
ABHD4 inh – inhibits mouse alpha/beta hydrolase domain 4; Q8VD66; purified mABHD4, FP-Rh probe fluorescence polarization; inhibition, % at 8.92 µM; actives 0.54% (n = 370,000);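 active = inhibition exceeding the mean over every tested compound plus 3 SD, cut at about 30% in these data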
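Material: mouse ABHD4 enzyme, wild type; Benchmarks: S159A mutant high control, sample median low control; Buffer or medium: HEPES pH 7.0, NaCl, Pluronic buffer; Signal: fluorescence polarization; Read-out: percent inhibition of probe binding, normalized to plate controls; Timing: pre-incubation 45 min, probe exposure 60 min, at 25 °C; Dosing: 8.92 µM, single dose.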
SIAE inh conf – human SIAE inhibition, confirmation | shares compounds with SIAE primary | SIAE FP-Rh activity-based probe, fluorescence polarization | inhibition, % at 9.66 µM | actives 13% (n = 2,300) | AID 1117263;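 active = mean inhibition of the replicates above the hit cutoff set in the primary screen, cut at about 17% in these data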;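 also: inhibitors lower polarization as more probe stays unbound to SIAE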
Numbers stand for hits; - = inactive; . = no result given.

SMILES	SIAE primary	HTRA1 inhibitor	PME-1 primary	TCR-CD3 inh	Fam108B inh	ABHD4 inh	SIAE inh conf
CC(=O)C[C@H](O)CC(=O)[C@H]1OC(=O)CCCCCCCc2ccccc21	-	-	-	-	.	-	.
COc1cccc(NC(=O)C/C(C)=N/NC(=O)c2ccccc2Cl)c1	-	-	-	-	-	-	.
O=C(NCc1cccs1)c1cccc(Nc2nc3ccc(Br)cc3[nH]2)c1	43	-	-	-	-	-	22
Cc1c(N=C/C=C/c2ccccc2)c(=O)n(-c2ccccc2)n1C	-	-	-	-	-	-	.
COCC(=O)NNC(=O)c1ccccc1OC	-	-	-	-	-	-	.
Cc1ccc([N+](=O)[O-])cc1NC(=O)C1CCN(S(C)(=O)=O)CC1	20	-	-	-	-	-	-
COc1cc(/C=C/C(=O)OCC(=O)N2CCc3ccccc3C2)ccc1O	21	-	-	-	-	-	-
C[C@@H](c1ccccc1)N1C[C@@H](COCc2ccccc2)Oc2cc(N3CC[C@@H](N(C)C)C3)ccc2S1(=O)=O	18	.	.	-	.	-	-
Cc1nc(NS(=O)(=O)c2ccccc2)sc1NC(=O)Nc1ccc(Cl)cc1	18	-	-	-	-	-	27
Cc1ccc(S(=O)(=O)Nc2c(C)n(C)n(-c3ccccc3)c2=O)cc1C(=O)OC(C)C(=O)N(C)c1ccccc1 (configuration not stated)	21.2	-	-	-	-	-	-
Cc1ccccc1NC(=O)N(C)[C@H]1C[C@H]2c3[nH]c4c(-c5ccc6c(c5)OCO6)cccc4c3CCN2C[C@H]1[C@H](C)O	-	.	.	.	.	-	.
COc1cc(OC)c(OC)cc1CNC(=O)CCN1C(=O)c2cccc([N+](=O)[O-])c2C1=O	19	-	-	-	-	-	-
NC(=S)NNc1ccnc2cc(Cl)ccc12	20	-	-	-	-	-	-
CCOc1ccc(C=NNc2ccc(S(=O)(=O)Nc3ccccc3C(=O)O)cc2[N+](=O)[O-])cc1OC	.	-	.	.	.	.	.
O=C(CNC(=O)c1cccc(F)c1)OCCOc1cccc(Cl)c1	-	-	-	-	-	-	.
O=C(CN(Cc1ccc(F)cc1)C(=O)CCC(=O)Nc1ccccn1)NCc1ccc(F)cc1	-	-	-	-	-	-	.
CCCCCCN1CCS(=O)(=O)N(Cc2ccc(C)cc2)C(C(=O)OC)C1 (configuration not stated)	-	.	.	.	.	-	.
COCCNC(=O)C1(C)CCCN(Cc2csc3ccccc23)C1 (configuration not stated)	-	.	.	-	.	-	.
CC(=O)N1CCN(c2ccc(NCc3ccccc3)cc2)CC1	28	-	-	-	-	-	-
COc1cc(NC(=O)c2cccs2)c(OC)cc1NC(=O)Cc1ccccc1	18.8	-	-	-	-	-	-
Cc1ccccc1Nc1c(-c2ccncc2)nc2ccc(Br)cn12	-	-	-	-	-	-	.
Cc1ccc(NC(=O)c2ccc(S(=O)(=O)N(C)c3ccccc3)cc2)cc1S(=O)(=O)N1CCOCC1	18	-	.	-	.	-	-
O=C(CCl)Nc1c(C(=O)Nc2ccc3c(c2)OCCO3)oc2ccccc12	20	-	-	-	-	-	-
COc1ccccc1NCC(=O)N/N=C/c1c(O)ccc2ccccc12	18	-	-	-	-	-	-
Cn1c2c(c(=O)[nH]c1=O)C(c1cccc(O)c1)C1=C(N2)c2ccccc2C1=O (configuration not stated)	-	-	.	-	.	-	.
SMILES	SIAE primary	HTRA1 inhibitor	PME-1 primary	TCR-CD3 inh	Fam108B inh	ABHD4 inh	SIAE inh conf
COc1cc(OC)c(C2SCCCS2)cc1OC	18	-	-	-	-	-	-
Oc1ccc(Br)cc1/C=N/NC(=S)NCCc1ccccc1	18	-	-	-	-	-	-
O=C(Cc1csc(NC(=O)c2ccccc2)n1)NO	22	-	-	-	-	-	-
C/C(=N/Nc1ccnc2cc(Cl)ccc12)c1ccc(O)cc1	37	-	33	-	-	-	-
CCn1c(SCC(=O)Nc2ccccc2)nc2ccccc2c1=O	17.2	-	-	-	-	-	-
C/C(=N/OC(=O)c1ccccc1Br)c1ccc(C)cc1	-	-	-	-	-	-	.
CC(C)(C)c1ccc(-c2nnc(SCC3CCCCO3)n2-c2ccc(Cl)cc2)cc1 (configuration not stated)	-	.	.	.	.	-	.
COc1ccc([C@@]23CCN=C2c2[nH]c4ccccc4c2CCN3)c(N)c1	19.0	.	.	.	.	-	-
CC(C#N)(NC(=O)CN1CCN(S(=O)(=O)c2ccccc2C#N)CC1)C1CC1 (configuration not stated)	20	-	-	-	.	-	-
CCOC(=O)C1=CCN(S(=O)(=O)c2ccccc2Cl)C1c1cccc(Br)c1 (configuration not stated)	-	.	.	-	.	-	.
O=C(C1CC(=O)N(c2ccc3c(c2)OCCO3)C1)N1CCCC(C(F)(F)F)C1 (configuration not stated)	-	-	-	-	-	-	.
COc1ccc(C2=CC(=O)OC3(CCCCC3)O2)cc1	19	-	-	-	-	-	-
Cc1ccc(S(=O)(=O)N2CCN(c3ccccc3)CC2)c(C)c1	22.3	-	-	-	-	-	-
O=S(=O)(NCc1ccco1)c1ccccc1Br	20	-	-	-	-	-	-
Cc1cc(NC(=O)Nc2ccc(OCc3ccccc3)cc2)n(C)n1	.	-	-	.	-	.	.
O=C(CN(Cc1ccc(F)cc1)C(=O)CCC(=O)Nc1ccccn1)NCCc1ccccc1	21	-	-	-	-	-	-
CCn1c(=O)n2n(c1=O)[C@]1(C=C(C)C2)CN(Cc2ccc(OC)cc2OC)C(NC(=O)c2ccccc2)=N1	-	.	.	.	.	-	.
CCOc1ccc(OCCC(=O)Nc2ccc(N3CCOCC3)cc2N2CCOCC2)cc1	-	-	.	-	.	-	.
COc1cccc(C2C3=C(CCCC3=O)Nc3[nH]n(-c4ccccc4)c(=O)c32)c1 (configuration not stated)	19	-	-	-	-	-	-
CCc1noc(C)c1C(=O)N1CCCSC1=Nc1ccccc1	-	-	-	-	-	-	.
O=C(Nc1ccccc1Cl)Nc1ccccc1Cl	-	-	-	-	-	-	.
O=C(Nc1ccc(S(=O)(=O)Nc2nccs2)cc1)C1CCCCC1	20	-	-	-	-	-	-
COc1ccc(-c2csc(C(NC(C)=O)c3cccc(F)c3)n2)cc1 (configuration not stated)	-	.	.	-	.	-	.
CCN(CC)C(=O)c1cn(-c2cccc(OC)c2)c(=O)c2ccccc12	20.6	-	-	-	-	-	-
COc1ccc(NC(=O)Nc2cc(F)ccc2C)cc1	19.7	-	-	-	-	-	-
CCN(CC)S(=O)(=O)c1ccc(C(=O)NCCSc2c[nH]c3ccccc23)cc1	18.9	-	-	-	-	-	-
CCOC(=O)C1CCN(C(=O)c2cc(S(=O)(=O)N3CCc4ccccc43)ccc2OC)CC1	-	-	-	-	-	-	.
Nc1n[nH]c(N)c1N=Nc1ccc(F)cc1	-	-	-	-	-	-	.
NC(=O)C1CCN(c2ncc(Br)s2)CC1	21.3	.	.	.	.	-	-
Cn1c(/C=C/c2ccccc2)nc2ccccc2c1=O	-	-	-	-	-	-	.
